How the values were obtained:
HK2 = test: Western blot expression level in U87-MG cells: HK2; type: cell-based, human; conditions: 10 µM, 48 h (Fig. S83)
Outline: (§1)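 U87-MG cells were treated for 48 h with test compound (5 or 10 μM) or left untreated as control. Protein was extracted and analysed by western blot, with β-actin as internal loading control.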

PKM2 = test: Western blot expression level in U87-MG cells: PKM2; type: cell-based, human; conditions: 10 µM, 48 h (Fig. S83)
Outline: as §1

GLS = test: Western blot expression level in U87-MG cells: GLS; type: cell-based, human; conditions: 10 µM, 48 h (Fig. S83)
Outline: as §1

FASN = test: Western blot expression level in U87-MG cells: FASN; type: cell-based, human; conditions: 10 µM, 48 h (Fig. S83)
Outline: as §1

human erythrocytes = test: Intracellular K+ uptake in erythrocytes; type: cell-based; conditions: 90 min
Outline: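 Fresh human blood was spun at 660 g for 10 min at 4 °C. Erythrocytes were washed three times in GNS buffer (50 g/L glucose, 9 g/L NaCl) and made into a 50% suspension. Cells were treated with test compound in isotonic KCl for 90 min at 37 °C, with a positive control ionophore, then stopped on ice. They were washed five times in cold GNS, haemolysed in water overnight, and digested in HNO3/HClO4. K+ was measured by atomic absorption against a KCl calibration curve.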

U251 = test: SRB proliferation assay, U251 glioma cells; type: cell-based, human; conditions: HA vs U251
Outline: (§2)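 Each ratio is the IC50 in normal human astrocytes divided by the IC50 in the glioma line. Glioma IC50 came from an SRB proliferation assay after 72 h of treatment across a concentration series. Doxorubicin was the positive control and untreated cells the negative control. Values are means ± S.D.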

U87-MG = test: SRB proliferation assay, U87-MG glioma cells; type: cell-based, human; conditions: HA vs U87-MG
Outline: as §2

SHG-44 = test: SRB proliferation assay, SHG-44 glioma cells; type: cell-based, human; conditions: HA vs SHG-44
Outline: as §2

C6 = test: SRB proliferation assay, C6 glioma cells; type: cell-based, rat; conditions: HA vs C6
Outline: as §2

human astrocytes (HA) = test: Growth inhibition of normal human astrocytes; type: cell-based; conditions: Astrocyte, read-out: IC50, human astrocytes (HA)
U87-MG cells = test: Cell cycle assay; type: cell-based, human; conditions: 0.8 μM, 12 h
U251 cells = test: Cell cycle assay; type: cell-based, human; conditions: U251, 0.8 μM, 12 h

## CC(C)[C@@H]1NC(=O)[C@H](C)OC(=O)[C@@H](C(C)C)NC(=O)[C@@H](C(C)C)OC(=O)[C@H](C(C)C)NC(=O)[C@H](C)OC(=O)[C@@H](C(C)C)NC(=O)[C@@H](C(C)C)OC(=O)[C@H](C(C)C)NC(=O)[C@H](C)OC(=O)[C@@H](C(C)C)NC(=O)[C@@H](C(C)C)OC1=O [Compound 1, valinomycin]
HK2
  expression level of HK2: remarkably reduced expression levels
PKM2
  expression level of PKM2: little effect on the downregulation
GLS
  expression level of GLS: remarkably reduced expression levels
FASN
  expression level of FANS: remarkably reduced expression levels
Human erythrocytes; 0.01 μM
  + % increase of intracellular K+ = (Compound−CON)/CON × 100%: 19.06%
  K+ (intracellular, erythrocytes): 3.81 ± 0.01 mg/mL
Human erythrocytes; 0.05 μM
  + % increase of intracellular K+ = (Compound−CON)/CON × 100%: 83.43%
  K+ (intracellular, erythrocytes): 5.87 ± 0.00 mg/mL
Human erythrocytes; 0.1 μM
  + % increase of intracellular K+ = (Compound−CON)/CON × 100%: 75.63%
  K+ (intracellular, erythrocytes): 5.62 ± 0.01 mg/mL

## COc1cccc2c1C(=O)c1c(O)c3c(c(O)c1C2=O)C[C@@](O)(C(=O)CO)C[C@@H]3O[C@H]1C[C@H](N)[C@H](O)[C@H](C)O1 [Doxorubicin (DOX), Doxorubicin]
U251
  Ratios of IC50HA/IC50GC, U251: 3
U87-MG
  Ratios of IC50HA/IC50GC, U87-MG: 22
SHG-44
  Ratios of IC50HA/IC50GC, SHG-44: 5
C6
  Ratios of IC50HA/IC50GC, C6: 17
Human astrocytes (HA)
  IC50: 8.7 ± 1.2 µM
U87-MG cells
  G0/G1, percentage of cells: 90.65%
  G2/GM, percentage of cells: 3.83%
  S, percentage of cells: 5.52%
U87-MG cells; increase vs control
  Compound(G0/G1)−CON(G0/G1): 49.69%
U251 cells
  G0/G1, percentage of cells: 71.45%
  G2/GM, percentage of cells: 13.04%
  S, percentage of cells: 15.51%
U251 cells; increase vs control
  Compound(G0/G1)−CON(G0/G1): 26.97%
